The values that follow come from ChEMBL document CHEMBL3425433, “Discovery of bicyclic pyrazoles as class III histone deacetylase SIRT1 and SIRT2 inhibitors” (Bioorg Med Chem Lett, 2015).

Activity calls are given as the source filed them. The rule behind the calls is not given here.

Data set [1] concerns the target T1, NAD-dependent protein deacetylase sirtuin-1 (Homo sapiens, UniProt Q96EB6).
T1 sequence (Q96EB6 whole entry): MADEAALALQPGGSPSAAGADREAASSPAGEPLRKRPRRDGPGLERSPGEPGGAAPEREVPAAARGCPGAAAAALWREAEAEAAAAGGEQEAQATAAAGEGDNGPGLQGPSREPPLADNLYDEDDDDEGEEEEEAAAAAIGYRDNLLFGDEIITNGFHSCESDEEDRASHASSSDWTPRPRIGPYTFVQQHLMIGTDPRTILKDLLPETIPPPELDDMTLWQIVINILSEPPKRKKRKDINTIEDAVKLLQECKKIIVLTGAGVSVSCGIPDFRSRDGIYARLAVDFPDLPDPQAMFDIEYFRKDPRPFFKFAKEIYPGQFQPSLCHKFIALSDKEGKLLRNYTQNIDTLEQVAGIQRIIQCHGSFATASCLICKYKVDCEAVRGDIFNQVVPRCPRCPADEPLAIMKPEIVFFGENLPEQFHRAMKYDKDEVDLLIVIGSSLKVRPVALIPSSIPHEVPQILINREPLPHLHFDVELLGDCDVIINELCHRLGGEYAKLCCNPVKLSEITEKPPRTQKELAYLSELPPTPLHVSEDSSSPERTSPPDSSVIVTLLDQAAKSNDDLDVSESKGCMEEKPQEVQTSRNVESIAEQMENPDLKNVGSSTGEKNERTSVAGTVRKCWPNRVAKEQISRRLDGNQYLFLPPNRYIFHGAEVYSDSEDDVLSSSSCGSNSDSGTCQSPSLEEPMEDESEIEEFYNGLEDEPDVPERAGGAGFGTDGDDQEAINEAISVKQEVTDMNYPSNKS
Nature of the data set: Inhibition of His-tagged human recombinant SIRT1 expressed in Escherichia coli using Cbz-Lys(Ac)-AMC as substrate by fluorescence assay.

The target in data set [2] is T2, Protein deacetylase HDAC6 (Homo sapiens) (UniProt Q9UBN7).
T2 sequence (whole entry): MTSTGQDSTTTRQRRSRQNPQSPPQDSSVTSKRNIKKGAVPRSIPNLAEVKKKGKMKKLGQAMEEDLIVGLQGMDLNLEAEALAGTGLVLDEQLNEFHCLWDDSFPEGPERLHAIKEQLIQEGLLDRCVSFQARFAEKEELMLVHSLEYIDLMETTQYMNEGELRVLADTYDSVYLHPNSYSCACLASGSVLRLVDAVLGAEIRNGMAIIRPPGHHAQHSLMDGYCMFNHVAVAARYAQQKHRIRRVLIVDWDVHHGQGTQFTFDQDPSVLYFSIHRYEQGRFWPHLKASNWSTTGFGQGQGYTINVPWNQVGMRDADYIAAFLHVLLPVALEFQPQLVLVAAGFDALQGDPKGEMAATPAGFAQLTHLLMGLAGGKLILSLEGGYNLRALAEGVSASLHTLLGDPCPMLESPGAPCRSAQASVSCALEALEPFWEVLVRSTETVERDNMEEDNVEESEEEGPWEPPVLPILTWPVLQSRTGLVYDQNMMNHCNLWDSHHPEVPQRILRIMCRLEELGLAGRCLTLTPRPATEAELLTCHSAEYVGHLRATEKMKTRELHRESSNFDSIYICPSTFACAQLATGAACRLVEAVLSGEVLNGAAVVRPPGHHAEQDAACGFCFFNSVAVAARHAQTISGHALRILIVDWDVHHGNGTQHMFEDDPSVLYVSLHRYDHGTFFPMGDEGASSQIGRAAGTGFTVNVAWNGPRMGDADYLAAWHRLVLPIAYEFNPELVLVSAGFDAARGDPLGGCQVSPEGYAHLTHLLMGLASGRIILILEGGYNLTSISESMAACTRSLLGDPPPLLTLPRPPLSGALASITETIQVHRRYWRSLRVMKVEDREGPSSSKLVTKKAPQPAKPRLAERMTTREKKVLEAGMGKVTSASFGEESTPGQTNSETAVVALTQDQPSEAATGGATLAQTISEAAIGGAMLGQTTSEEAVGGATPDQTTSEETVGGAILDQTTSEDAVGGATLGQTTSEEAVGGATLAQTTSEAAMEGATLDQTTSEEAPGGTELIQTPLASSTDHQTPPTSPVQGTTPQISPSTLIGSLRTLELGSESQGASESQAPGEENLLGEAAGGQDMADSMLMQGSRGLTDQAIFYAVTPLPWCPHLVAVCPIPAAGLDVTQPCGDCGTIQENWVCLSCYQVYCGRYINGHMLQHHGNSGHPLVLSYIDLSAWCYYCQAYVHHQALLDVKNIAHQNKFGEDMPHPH
Description: Inhibition of HDAC6 (unknown origin).

The target of data set [3] is T3, NAD-dependent protein deacetylase sirtuin-2 (Homo sapiens, UniProt Q8IXJ6).
T3 sequence (Q8IXJ6 whole entry): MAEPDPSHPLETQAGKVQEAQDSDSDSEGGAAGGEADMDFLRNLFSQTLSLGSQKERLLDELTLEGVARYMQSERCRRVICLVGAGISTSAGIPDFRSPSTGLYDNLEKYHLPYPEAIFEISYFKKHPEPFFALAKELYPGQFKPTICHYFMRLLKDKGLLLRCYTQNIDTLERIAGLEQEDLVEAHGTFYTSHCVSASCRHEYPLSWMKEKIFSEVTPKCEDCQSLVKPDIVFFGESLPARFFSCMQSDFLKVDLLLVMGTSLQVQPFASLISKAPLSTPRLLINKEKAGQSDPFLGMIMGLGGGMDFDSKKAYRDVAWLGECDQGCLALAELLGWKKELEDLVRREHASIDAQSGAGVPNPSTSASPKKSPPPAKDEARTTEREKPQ
Nature of the data set: Inhibition of His-tagged human recombinant SIRT2 expressed in Escherichia coli using Cbz-Lys(Ac)-AMC as substrate by fluorescence assay.

Data set [4] deals with T4, NAD-dependent protein deacetylase sirtuin-1 (Homo sapiens) (UniProt Q96EB6).
T4 sequence (whole entry): T1 sequence (Q96EB6 whole entry)
Nature of the data set: Inhibition of SIRT1-mediated endogenous p53 deacetylase activity in human Namalwa cells assessed as concentration required to […] to twice the basal level after 3 hrs by ELISA. Format: cell-based. In outline: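 Namalwa cells, 50,000/well, were exposed 3 h at 37 °C, 5% CO2, to 0.005–50 µM final (0.95% DMSO). Lysates were ELISA-captured on anti-p53 (DO-1), probed overnight with anti-acetyl-Lys382-p53, then HRP conjugate and Amplex Red (15 min; ex 550/em 610 nm). IC2xB is the concentration doubling basal (lowest) fluorescence. Means of three experiments.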

For a further data set, the system named is Plasma. Description: Metabolic stability in mouse plasma. Format: ADME, cell-free.
Data set [5] is described as follows: Clearance in rat. To be noted: in vivo. Format: ADME, organism-based.
The nature of data set [6]: Half life in rat. Format: ADME, organism-based. To be noted: in vivo.
A short description of data set [7]: Oral bioavailability in rat. The settings on record: in vivo. Format: ADME, organism-based.

Turning to `NC(=O)C1CCCc2c(-c3ccc(Cl)c(F)c3)n[nH]c21` (racemic), the IC50 in data set [1] worked out at 2600 nM. For the same compound, the inhibition entry in data set [2] was “inactive”.

Turning to `Cc1ccc(-c2n[nH]c3c2CCCC3C(N)=O)cc1` (racemic), the half-inhibitory concentration (IC50) in data set [1] was found to be 6200 nM. For the same compound, the inhibition result in data set [2] was “inactive”.

For `NC(=O)C1CCCc2c(-c3cc4ccccc4o3)n[nH]c21` (racemic), the values for the half-maximal inhibitory concentration (IC50) in data set [1] and in data set [3] were 3100 nM and 9000 nM, respectively. In data set [2], the inhibition result was “inactive”.

`NC(=O)C1CCCc2c(-c3cc4ccccc4s3)n[nH]c21` (racemic): the values for the concentration for half-maximal inhibition (IC50) in data set [1] and in data set [3] were 1700 nM and 5300 nM, respectively. For the same compound, the inhibition entry in data set [2] was “inactive”.

Take `NC(=O)C1CCCc2c(-c3ccc(Cl)cc3Cl)n[nH]c21` (racemic): in data set [2], the inhibition entry was “inactive”.

As to `NC(=O)C1CC2(Cc3c(-c4ccc(Cl)cc4)n[nH]c31)OCCO2` (racemic), in data set [2], the inhibition entry was “inactive”.

Turning to `COc1ccc(-c2n[nH]c3c2CCCC3C(N)=O)cc1` (racemic), the inhibition entry in data set [2] was “inactive”.

With `NC(=O)C1Cc2ccccc2Cc2c(-c3ccc(Cl)cc3)n[nH]c21` (racemic), in data set [2], the inhibition entry is “inactive”.

Regarding `NC(=O)C1CCCCc2c(-c3ccc(Cl)cc3)n[nH]c21` (racemic), the IC50 was determined as 2100 nM in data set [1] and 6800 nM in data set [3]. For the same compound, the inhibition entry in data set [2] is “inactive”. Moreover, the INH in data set [4] turned out to be 0.8 µM.

For `CC1(C)Cc2c(-c3ccc(Cl)cc3)n[nH]c2C(C(N)=O)C1` (racemic), the IC50 came out at 800 nM in data set [1] and 1700 nM in data set [3]. In data set [2], the inhibition result was “inactive”. The INH in data set [4] came to 1.2 µM. Also, in the data set on Plasma, the Stability result was “Stable”. For the same compound, the clearance in data set [5] is 5 mL/min/kg. In data set [6], this compound showed a half-life of 5.1 h. The same compound had a bioavailability in data set [7] of 23%.

Turning to `NC(=O)C1CCCc2c(-c3ccc(Cl)c(Cl)c3)n[nH]c21` (racemic), the concentration for half-maximal inhibition (IC50) in data set [1] is 1200 nM; in data set [3], 14800 nM. Further, the INH in data set [4] stood at 1.2 µM.

Regarding `NC(=O)C1CCCc2c(-c3cc(Br)cs3)n[nH]c21` (racemic), in data set [1], the 50% inhibitory concentration (IC50) is 11000 nM. Also, the inhibition result in data set [2] is “inactive”.

Turning to `NC(=O)C1CCCc2c(-c3cc4cc(Br)ccc4s3)n[nH]c21` (racemic), the inhibition entry in data set [2] is “inactive”.

As for `Cn1cc(-c2n[nH]c3c2CCCC3C(N)=O)c2ccccc21` (racemic), the inhibition entry in data set [2] is “inactive”.

As to `NC(=O)C1CCCc2c(-c3ccc(C(F)(F)F)cc3)n[nH]c21` (racemic), the inhibition result in data set [2] was “inactive”.

Turning to `NC(=O)C1CC(c2ccccc2)Cc2c(-c3ccc(Cl)cc3)n[nH]c21` (mixture of isomers), the inhibition entry in data set [2] was “inactive”.

As to `Cn1c(-c2n[nH]c3c2CCCC3C(N)=O)cc2ccccc21` (racemic), the half-inhibitory concentration (IC50) amounted to 2700 nM in data set [1] and 7800 nM in data set [3]. Further, in data set [2], the inhibition result was “inactive”.

For the compound `NC(=O)C1CCCc2c(-c3cccc(Cl)c3)n[nH]c21` (racemic), in data set [2], the inhibition entry is “inactive”.

With `NC(=O)C1CCCc2c(-c3ccccc3)n[nH]c21` (racemic), in data set [2], the inhibition result is “inactive”.

Turning to `NC(=O)C1CCCc2c(-c3ccc(F)cc3)n[nH]c21` (racemic), in data set [2], the inhibition result is “inactive”.

For `NC(=O)C1CCCc2c(-c3cc4ccccc4[nH]3)n[nH]c21` (racemic), the inhibition result in data set [2] was “inactive”.

Take `NC(=O)C1CCCCCc2c(-c3ccc(Cl)cc3)n[nH]c21` (racemic): in data set [2], the inhibition result was “inactive”.

Consider `CC1(C)Cc2c(-c3ccc(Cl)c(Cl)c3)n[nH]c2C(C(N)=O)C1` (racemic), for which the inhibition entry in data set [2] is “inactive”.

Turning to `NC(=O)C1CCCc2c(-c3cccs3)n[nH]c21` (racemic), in data set [2], the inhibition entry was “inactive”.

Consider `CCOC(=O)C1CCCc2c(-c3ccc(Cl)c(F)c3)n[nH]c21` (racemic), for which the inhibition entry in data set [2] is “inactive”.

For the compound `NC(=O)C1CCCc2c(-c3nc4ccccc4s3)n[nH]c21` (racemic), the figures for the IC50 in data set [1] and in data set [3] were 2200 nM and 8300 nM, respectively. For the same compound, the inhibition result in data set [2] was “inactive”. Besides, the INH in data set [4] was found to be 0.9 µM.

Take `Cn1c(-c2n[nH]c3c2CCCC3C(N)=O)cc2cc(Cl)ccc21` (racemic): the inhibition entry in data set [2] was “inactive”.

Take `NC(=O)C1CCCc2c(-c3ccccc3Cl)n[nH]c21` (racemic): in data set [2], the inhibition entry was “inactive”.

In the case of `CC1(C)CCC(C(N)=O)c2[nH]nc(-c3ccc(Cl)cc3)c21` (racemic), the inhibition result in data set [2] was “inactive”.

Take `CC1(C)Cc2c(-c3cc4ccccc4s3)n[nH]c2C(C(N)=O)C1` (racemic): the inhibition result in data set [2] is “inactive”.

Regarding `NC(=O)C1CCCc2c(-c3ccc(Cl)cc3)n[nH]c21` (racemic), the IC50 in data set [1] amounted to 1000 nM. For the same compound, the inhibition result in data set [2] was “inactive”. In addition, in data set [4], the INH worked out at 0.5 µM. The Stability result in the data set on Plasma was “Stable”. The same compound gave a clearance in data set [5] of 30 mL/min/kg. This compound had a half-life in data set [6] of 1.1 h. For the same compound, in data set [7], the bioavailability came out at 20%.

In the case of `NC(=O)C1CCCc2c(-c3csc4ccccc34)n[nH]c21` (racemic), in data set [2], the inhibition result is “inactive”.

For the compound `CNC(=O)C1CCCc2c(-c3ccc(Cl)cc3)n[nH]c21` (racemic), the inhibition result in data set [2] is “inactive”.

As for `NC(=O)C1CCCc2c(-c3ccc(Br)cc3)n[nH]c21` (racemic), the concentration for half-maximal inhibition (IC50) in data set [1] is 1900 nM. The inhibition result in data set [2] was “inactive”. Moreover, the INH in data set [4] is 1.5 µM.

For the compound `CC1(C)Cc2c(-c3ccc(Br)cc3)n[nH]c2C(C(N)=O)C1` (racemic), the inhibition result in data set [2] is “inactive”.

Regarding `Cn1c(-c2n[nH]c3c2CC(C)(C)CC3C(N)=O)cc2ccccc21` (racemic), the inhibition result in data set [2] is “inactive”.
